# Data published in paper PMC10874764 (Chinese Herbal Medicines, 2023).
# Read-outs that look alike come from different tables or passages of the source.
# What was measured:
# [1] = Stability of each chemical component in rat plasma; assay type: in vitro ADME
# How it was run: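 Blank rat plasma was spiked at 10, 100 and 500 ng/mL and held at room temperature for 24 h, at 4 °C for 14 d, or frozen at −20 °C for 15 d. Six samples per level were assayed by HPLC-MS/MS against 1,8-dihydroxyanthraquinone internal standard. Calibration ran 5–1 000 ng/mL, with analyte/IS ratio fitted by 1/x-weighted least squares.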
# [2] = assay type: in vivo, SD rats; details: male, SD, rat, plasma, po, 1.5 mL/200 g
# [3] = Pharmacokinetics of five components in control; assay type: in vivo, SD rats; details: for AUC / AUC(0-t) / Cmax / MRT last / half-life / Tmax: male, SD, rat, plasma, po, 1.5 mL/200 g, n = 6; for AUC: AUC(0−i); for MRT last: MRT0−t
# How it was run: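 Male SD rats (8-week-old, 200–220 g), four groups (n = 6). Acute liver injury induced by intraperitoneal 50% CCl4 in olive oil at 3 mL/kg; controls received olive oil; fasted with water. After 12 h, single intragastric decoction at 1.5 mL/200 g. Tail-vein blood taken at 0–12 h into heparin. HPLC-MS/MS with internal standard; compartment-model fit for AUC, Cmax, Tmax, T1/2 and MRT.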
# [4] = 10 ng/mL, room temperature for 24 h
# [5] = 100 ng/mL, room temperature for 24 h
# [6] = 100 ng/mL, −20 °C free for 15 d
# [7] = 500 ng/mL, room temperature for 24 h
# [8] = 500 ng/mL, −20 °C free for 15 d
# [9] = RhRR of control group, single oral 1.5 mL/200 g RhRR decoction
# [10] = RhRR-EuS of control group, single oral 1.5 mL/200 g RhRR-EuS decoction
# [11] = T1/2, RhRR-EuS of control group, single oral 1.5 mL/200 g RhRR-EuS decoction
"Stability S [1, 4] [%]","Stability S ([1]; 10 ng/mL, −4 °C for 14 d) [%]","Stability S ([1]; 10 ng/mL, −20 °C free for 15 d) [%]","Stability S [1, 5] [%]","Stability S ([1]; 100 ng/mL, −4 °C for 14 d) [%]","Stability S [1, 6] [%]","Stability S [1, 7] [%]","Stability S ([1]; 500 ng/mL, −4 °C for 14 d) [%]","Stability S [1, 8] [%]",Tmax [2] [h],"AUC [3, 9] [ng·h/mL]","AUC [3, 10] [ng·h/mL]","AUC(0-t) [3, 9] [ng·h/mL]","AUC(0-t) [3, 10] [ng·h/mL]","Cmax [3, 9] [ng/mL]","Cmax [3, 10] [ng/mL]","MRT last [3, 9] [h]","MRT last [3, 10] [h]","half-life [3, 11] [min]","Tmax [3, 9] [min]",other results,SMILES
99.60,107,88.6,88.50,112,84.3,98.50,98.30,85.6,2,738,489,474,443,101,124,11.9,5.78,182,120,"Tmax [3, 10]: 30 min","O=C1c2cccc(O)c2C(=O)c2c(O)cc(CO)cc21 [Ae, Aloe emodin]"
114,99.70,105.40,105,103,102.30,90.40,96.30,99.50,0.5,712,763,662,739,164,170,5.33,5.64,78.6,60,"half-life ([3]; T1/2, RhRR of control group, single oral 1.5 mL/200 g RhRR decoction): 218 min","Cc1cc(O)c2c(c1)C(=O)c1cccc(O)c1C2=O [Ch, Chrysophanol]"
104.60,105,98.50,110.40,108,108.40,99.60,89.90,106,–,94.1,154,67.7,68.3,11.2,16.4,9.3,18.3,685,30,–,"Cc1cc(O)c2c(c1)C(=O)c1cc(O)cc(O)c1C2=O [Em, Emodin]"
103,99.50,105,105,102,100.6,90.50,96.70,95.3,0.25,414,243,136,136,54.4,58.6,37.3,14.7,654,–,"Tmax [3, 10]: 15 min","COc1cc(O)c2c(c1)C(=O)c1cc(C)cc(O)c1C2=O [Ph, Physcion]"
106.20,95.90,109.40,112.30,94.60,95.30,89.40,85.40,100.40,8,1670,1720,1440,1600,434,455,6.31,5.44,110,–,"Bioavailability among the five components ([3]; all groups (control and model rats, oral RhRR or RhRR-EuS decoction)): highest","O=C(O)c1cc(O)c2c(c1)C(=O)c1cccc(O)c1C2=O [Rh, Rhein]"
